The record followed here is ChEMBL document CHEMBL1121614, “Synthesis and antiallergy activity of 4-oxopyrano[3,2-b]indoles” (1980).

The structures appear in SMILES notation. Calls of active or inactive are those of the source. The rule behind the calls is not given here.

Test [1] concerns Rattus norvegicus. The test is described as follows: Inhibition of rat passive cutaneous anaphylaxis at 5.0 mg/kg dose after peroral administration. The test is classed as functional. The following applies: route oral. A digest of the protocol:
(§1)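 Rats were sensitized by intradermal injection of antiserum dilutions at several back sites. Drug was suspended in 1% gum tragacanth in saline and given po or ip 10–15 min before challenge with iv ovalbumin (1 mg in 1 mL saline with 0.25% Evans blue). At 30 min the wheal's mean orthogonal diameter was measured. Diameter was plotted against antiserum level and extrapolated to zero. Five rats per group.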

The subject of test [2] is Rattus norvegicus. As to the kind of experiment: Inhibition of rat passive cutaneous anaphylaxis at 5.0 mg/kg dose after intraperitoneal administration. The test is classed as functional. The following applies: ip. A digest of the protocol:
as §1

Test [3] has as its system Rattus norvegicus. The test is described as follows: Inhibition of rat passive cutaneous anaphylaxis at 1.0 mg/kg dose after intraperitoneal administration. The following applies: ip. The test is classed as functional. The method, boiled down: as §1
The test system of test [4] is Rattus norvegicus. As to the kind of experiment: The compound was tested for inhibition of rat passive cutaneous anaphylaxis at 10 mg/kg dose after intraperitoneal administration. The test is classed as functional. Particulars: ip.
The test system of test [5] is Rattus norvegicus. The test is described as follows: The compound was tested for inhibition of rat passive cutaneous anaphylaxis at 5.0 mg/kg dose after peroral administration; O means inactive. The format is functional, organism-based. Also noted: dose 5 mg/kg. The method, boiled down: as §1
The test system of test [6] is Rattus norvegicus. As to the kind of experiment: The compound was tested for inhibition of rat passive cutaneous anaphylaxis at 2.0 mg/kg dose after intraperitoneal administration. The format is functional. The following applies: ip.
The test system of test [7] is Rattus norvegicus. As to the kind of experiment: The compound was tested for inhibition of rat passive cutaneous anaphylaxis at 2.0 mg/kg dose after peroral administration. The test is classed as functional. Particulars: route oral. The method, boiled down:
as §1

In test [8] the test system is Rattus norvegicus. The test is described as follows: The compound was tested for inhibition of rat passive cutaneous anaphylaxis at 1 mg/kg dose after iv administration. The format is functional. The method, boiled down: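 Rat PCA by the iv route. Antiserum dilutions were injected intradermally on the back 48 h before iv challenge with 1 mg ovalbumin in 1 mL saline plus 0.25% Evans blue. Compound was dissolved, if needed, in slight molar excess NaHCO3 and diluted into the antigen solution. Wheal diameter was read at 30 min and extrapolated to zero antiserum by least squares. Groups of five.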

Test [9] relates to Rattus norvegicus. As to the kind of experiment: The compound was tested for inhibition of rat passive cutaneous anaphylaxis at 1.0 mg/kg dose after peroral administration. The format is functional. Particulars: route oral. A digest of the protocol:
as §1

The inhibition in vivo is the change of the read-out against control, counted positive when it falls. As for `Cn1c2ccccc2c2oc(C(=O)O)cc(=O)c21`, the figures for the inhibition in vivo at 5 mg/kg with Rattus norvegicus [1] and with Rattus norvegicus [2] were 96% and 100%, respectively. The same compound displayed an inhibition in vivo at 1 mg/kg in the test with Rattus norvegicus [3] of 30%.
In turn, `Cn1c2c([N+](=O)[O-])cc([N+](=O)[O-])cc2c2oc(C(=O)Nc3nn[nH]n3)cc(=O)c21` gave an inhibition in vivo at 5 mg/kg in the test with Rattus norvegicus [2] of 48%.
Take `Cc1ccc2c(c1)c1oc(C(=O)Nc3nn[nH]n3)cc(=O)c1n2C`: the inhibition in vivo at 5 mg/kg with Rattus norvegicus [1] is 0%; in the test with Rattus norvegicus [2], 100%. Further, at 1 mg/kg the inhibition in vivo in the test with Rattus norvegicus [3] was 33%.
On to `CCn1c2ccccc2c2oc(-c3nn[nH]n3)cc(=O)c21`, for which the inhibition in vivo at 5 mg/kg worked out at 70% in the test with Rattus norvegicus [1] and 100% in the test on Rattus norvegicus [2]. This compound also yielded an inhibition in vivo at 1 mg/kg with Rattus norvegicus [3] of 100%.
Turning to `Cn1c2ccc([N+](=O)[O-])cc2c2oc(C(=O)O)cc(=O)c21`, the inhibition in vivo at 5 mg/kg worked out at 0% in the test on Rattus norvegicus [1] and 100% in the test with Rattus norvegicus [2]. The inhibition in vivo at 1 mg/kg in the test on Rattus norvegicus [3] was 1%.
On the same counts, the results for `Cc1ccc2c(c1)c1oc(-c3nn[nH]n3)cc(=O)c1n2C` are 56%, 100% and 25%.
With `O=C(Nc1nn[nH]n1)c1cc(=O)c2c(o1)c1ccccc1n2-c1ccccc1`, the results for the inhibition in vivo at 5 mg/kg in the test with Rattus norvegicus [1] and in the test on Rattus norvegicus [2] were 7% and 0%, respectively.
`O=c1cc(-c2nn[nH]n2)oc2c3ccccc3n(-c3ccccc3)c12`: the inhibition in vivo at 5 mg/kg is 32% in the test on Rattus norvegicus [1] and 100% with Rattus norvegicus [2]. The compound also returned an inhibition in vivo at 1 mg/kg in the test with Rattus norvegicus [3] of 61%.
`O=C1c2ccccc2S(=O)(=O)c2cc(-c3nn[nH]n3)ccc21` [DOXANTRAZOLE] gave an inhibition in vivo at 5 mg/kg in the test on Rattus norvegicus [1] of 50%. Also, the inhibition in vivo at 10 mg/kg in the test on Rattus norvegicus [4] worked out at 97%. This compound displayed an inhibition in vivo at 1 mg/kg with Rattus norvegicus [3] of 33%.
Turning to `Cn1c2ccccc2c2oc(-c3nn[nH]n3)cc(=O)c21`, the values for the inhibition in vivo at 5 mg/kg with Rattus norvegicus [1] and in the test with Rattus norvegicus [2] were 39% and 100%, respectively. Also, in the test on Rattus norvegicus [3], testing at 1 mg/kg gave an inhibition in vivo of 87%.
For the compound `O=C(O)c1cc(=O)c2c(OCC(O)COc3cccc4oc(C(=O)O)cc(=O)c34)cccc2o1` [CROMOLYN SODIUM], the inhibition entry in the test with Rattus norvegicus [5] was “inactive”. Further, the inhibition in vivo at 2 mg/kg with Rattus norvegicus [6] is 50%. The inhibition in vivo at 10 mg/kg with Rattus norvegicus [4] is 89%.
In turn, `CCn1c2ccccc2c2oc(C(=O)O)cc(=O)c21` yielded an inhibition in vivo at 2 mg/kg with Rattus norvegicus [7] of 22%. The inhibition in vivo at 1 mg/kg came to 100% in the test with Rattus norvegicus [8] and 0% in the test with Rattus norvegicus [3].
Turning to `Cn1c2ccccc2c2oc(C(=O)Nc3nn[nH]n3)cc(=O)c21`, the inhibition in vivo at 5 mg/kg was 0% in the test on Rattus norvegicus [1] and 100% in the test with Rattus norvegicus [2]. For the same compound, in the test with Rattus norvegicus [3], the inhibition in vivo at 1 mg/kg stood at 28%.
On the same counts, the results for `CCn1c2ccccc2c2oc(C(=O)Nc3nn[nH]n3)cc(=O)c21` are 1%, 100% and 12%.
On the same counts, the results for `Cn1c2ccc(Cl)cc2c2oc(C(=O)Nc3nn[nH]n3)cc(=O)c21` are 6%, 100% and 38%.
Regarding `Cn1c2ccc(Cl)cc2c2oc(C(=O)O)cc(=O)c21`, the inhibition in vivo at 5 mg/kg in the test with Rattus norvegicus [1] is 2%; in the test with Rattus norvegicus [2] it was 23%.
`O=C(O)c1cc(=O)c2c(o1)c1ccccc1n2-c1ccccc1` yielded an inhibition in vivo at 2 mg/kg in the test on Rattus norvegicus [7] of 0%. The results for the inhibition in vivo at 1 mg/kg in the test with Rattus norvegicus [8] and with Rattus norvegicus [3] were 100% and 13%, respectively.
For `Cc1ccc2c(c1)c1oc(C(=O)O)cc(=O)c1n2C`, in the test with Rattus norvegicus [7], 2 mg/kg produced 11% inhibition in vivo. For the same compound, the inhibition in vivo at 1 mg/kg in the test on Rattus norvegicus [3] worked out at 18%.
On to `Cn1c2c([N+](=O)[O-])cc([N+](=O)[O-])cc2c2oc(C(=O)O)cc(=O)c21`, for which the inhibition in vivo at 5 mg/kg with Rattus norvegicus [1] and in the test on Rattus norvegicus [2] was 0% throughout.
`Cn1c2ccc(Cl)cc2c2oc(-c3nn[nH]n3)cc(=O)c21`: the inhibition in vivo at 5 mg/kg stood at 33% in the test with Rattus norvegicus [1] and 100% in the test with Rattus norvegicus [2]. In addition, the inhibition in vivo at 1 mg/kg in the test on Rattus norvegicus [3] was 46%.
For `Cn1c2ccc([N+](=O)[O-])cc2c2oc(C(=O)Nc3nn[nH]n3)cc(=O)c21`, the inhibition in vivo at 1 mg/kg in the test on Rattus norvegicus [9] came out at 15%; in the test with Rattus norvegicus [3], 42%. This compound had an inhibition in vivo at 5 mg/kg in the test with Rattus norvegicus [2] of 100%.
